Several values for one entry are separate records, joined by “and”; a condition that tells them apart may be missing. Equal entries are not always repeated.
System: U2OS
Assay: Multiplex assay against U2OS
Format: toxicity, cell-based
Conditions: human, number of replicates 2
Summary of the method: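 Hoechst33342, BioTracker Green Microtubule Cytoskeleton Dye, MitoTracker Red and Annexin V Alexa Fluor 680 were added to live cells at seeding, and imaging on a CQ1 microscope at 37°C and 5% CO2 followed compound addition. Gating by CellPathfinder machine learning separated cells into Hoechst high-intensity objects or normal cells, then normal cells into healthy, pyknosed or fragmented nuclei, then pyknosed cells into mitotic or apoptotic. Per cents of healthy-nucleus cells are reported for the tubulin, mitochondrial-mass and membrane-permeability phenotypes.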

[1] = 12 h, 1 µM, compound concentration 1 uM
[2] = 12 h, 10 µM, compound concentration 10 uM
[3] = 24 h, 1 µM, compound concentration 1 uM
[4] = 24 h, 10 µM, compound concentration 10 uM
[5] = 48 h, 1 µM, compound concentration 1 uM
[6] = 48 h, 10 µM, compound concentration 10 uM

| Structure (SMILES) | Population Apoptotic (%) [2] | Population Healthy Nuclei (%) [2] | Population Hoechst High Intensity Objects (%) [2] | Population Mitochondria Different-Phenotype (%) [2] | Population Normal (%) [2] | Population Pyknosed Nuclei (%) [2] | Population Apoptotic (%) [4] | Population Healthy Nuclei (%) [4] | Population Hoechst High Intensity Objects (%) [4] | Population Mitochondria Different-Phenotype (%) [4] | Population Normal (%) [4] | Population Pyknosed Nuclei (%) [4] | Population Tubulin-Different-Phenotype (%) [4] | Population Apoptotic (%) [6] | Population Healthy Nuclei (%) [6] | Population Hoechst High Intensity Objects (%) [6] | Population Membrane Permeable-Phenotype (%) [6] | Population Mitochondria Different-Phenotype (%) [6] | Population Normal (%) [6] | Population Pyknosed Nuclei (%) [6] | also measured |
| --- | --- | --- | --- | --- | --- | --- | --- | --- | --- | --- | --- | --- | --- | --- | --- | --- | --- | --- | --- | --- | --- |
| OC(c1ccc(-c2ccc(CN3CCN(Cc4ccncc4)CC3)cc2)c(F)c1)(C(F)(F)F)C(F)(F)F | 50% and 40% | 80% and 50% | 0% | 3% and 0% | 100% | 15% and 17% | 53% and 57% | 79% and 54% | 0% | 2% and 0% | 99% and 100% | 14% and 18% | 50% and 25% | 54% and 58% | 84% and 56% | 0% and 1% | 3% and 10% | 2% and 3% | 100% and 98% | 11% and 23% | Population Hoechst High Intensity Objects (%) [1]: 0%; Population Mitochondria Different-Phenotype (%) [1]: 0% and 1%; Population Normal (%) [1]: 100%; Population Pyknosed Nuclei (%) [1]: 14% and 9%; Population Tubulin-Different-Phenotype (%) [1]: 100% and 87%; Population Mitotic Cells (%) [2]: 50% and 60%; Population Hoechst High Intensity Objects (%) [3]: 0%; Population Membrane Permeable-Phenotype (%) [3]: 0%; Population Mitochondria Different-Phenotype (%) [3]: 0%; Population Mitotic Cells (%) [3]: 100% and 42%; Population Normal (%) [3]: 100% and 99%; Population Pyknosed Nuclei (%) [3]: 20% and 9%; Population Mitotic Cells (%) [4]: 46% and 42%; Population Hoechst High Intensity Objects (%) [5]: 0%; Population Membrane Permeable-Phenotype (%) [5]: 0% and 1%; Population Mitochondria Different-Phenotype (%) [5]: 0%; Population Normal (%) [5]: 100%; Population Pyknosed Nuclei (%) [5]: 0% and 5%; Population Mitotic Cells (%) [6]: 45% and 41% |
| C[C@@H]1CC[C@@]2(OC1)O[C@H]1[C@@H](O)[C@H]3[C@@H]4CC[C@H]5C[C@@H](O[C@@H]6O[C@H](CO)[C@H](O[C@@H]7O[C@H](CO)C(O)[C@H](O[C@@H]8OC[C@@H](O)[C@H](O)[C@H]8O)[C@H]7O[C@@H]7O[C@H](CO)[C@H](O)[C@H](O[C@@H]8O[C@H](CO)[C@@H](O)[C@H](O)[C@H]8O)[C@H]7O)[C@H](O)[C@H]6O)[C@H](O)C[C@]5(C)[C@H]4CC[C@]3(C)[C@H]1[C@@H]2C (stereo partly drawn) [DIGITONIN] | 65% [middle of 4 runs] | 67% and 87% and 86% and 88% | 0% | 0% and 3% | 100% | 5% and 3% and 9% | 58% [middle of 4 runs] | 67% and 83% and 85% and 86% | 0% | 0% and 2% | 100% | 13% and 12% and 9% | 65% and 97% and 90% and 96% | 70% and 100% and 62% and 51% | 68% and 75% and 92% and 91% | 1% and 0% | 3% and 1% and 0% | 5% and 1% and 0% | 98% and 100% and 99% | 13% and 7% and 6% and 5% | Population Membrane Permeable-Phenotype (%) [2]: 0% and 7% and 1% and 3%; Population Tubulin-Different-Phenotype (%) [2]: 72% and 92% and 85% and 94%; Population Membrane Permeable-Phenotype (%) [4]: 0% and 2% and 1%; Population Tubulin-Different-Phenotype (%) [6]: 84% and 100% and 92% and 97% |

Source: ChEMBL document CHEMBL5303300, “EUbOPEN Chemogenomics Library - Multiplex” (2023)
